These results are taken from ChEMBL document CHEMBL1156083, “N,N-Diethyl-4-[(3-hydroxyphenyl)(piperidin-4-yl)amino] benzamide derivatives: the development of diaryl amino piperidines as potent delta opioid receptor agonists with in vivo anti-nociceptive activity in rodent models” (Bioorg Med Chem Lett, 2009).

Data set [1] concerns Mus musculus. Nature of the data set: Antinociceptive activity against acetic acid-induced writhing response in iv dosed CD1 mouse after 20 mins. Format: functional. The essentials:
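CD1 mice received the compound intravenously at doses of 4 to 25 before the acetic acid-induced abdominal constriction (writhing) test. Writhing inhibition was scored 20 min after dosing and ED₅₀ was taken from the dose-response. A separate arm was pretreated with the delta-selective antagonist naltrindole.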

The subject of data set [2] is Rattus norvegicus. Briefly: Antihyperalgesic activity against carrageenan-induced inflammatory hyperalgesia in iv dosed Sprague-Dawley rat after 30 mins. Format: functional. The essentials:
(§1)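 Sprague-Dawley rats with carrageenan-induced inflammatory hyperalgesia received the compound intravenously across a dose range of 3 to 30. Antinociceptive reversal was measured 30 min after dosing.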

For data set [3], the system named is Mus musculus. Nature of the data set: Toxicity in CD1 mouse assessed convulsant activity at 4 to 25 umol/kg, iv after 20 mins. Format: organism-based. The conditions noted are these: in vivo. The essentials:
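CD1 mice were watched for convulsions during the acetic acid writhing experiment, at the intravenous doses used there (4 to 25) and 20 min after dosing.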

In data set [4] the test system is Rattus norvegicus. Briefly: Antihyperalgesic activity against carrageenan-induced inflammatory hyperalgesia in Sprague-Dawley rat at 30 umol/kg, iv after 30 mins. Format: functional. The procedure, abridged:
as §1

The nature of data set [5]: Bioavailability in rat. Format: ADME, organism-based. The conditions noted are these: in vivo.
In data set [6] the test system is Rattus norvegicus. Nature of the data set: Toxicity in Sprague-Dawley rat assessed hyperactivity at above 30 umol/kg, iv after 30 mins. Format: organism-based. The conditions noted are these: in vivo, 0.5 h.
The nature of data set [7]: Half life in rat. Format: ADME, organism-based. The following applies: in vivo.
Data set [8] concerns Mus musculus. Nature of the data set: Toxicity in CD1 mouse assessed hyperactivity at above 30 umol/kg, iv after 20 mins. Format: organism-based. The following applies: in vivo.
Data set [9] deals with Rattus norvegicus. Nature of the data set: Toxicity in Sprague-Dawley rat assessed convulsant activity at 3 to 30 umol/kg, iv after 30 mins. Format: organism-based. The conditions noted are these: in vivo, 0.5 h. The procedure, abridged:
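Sprague-Dawley rats were watched for convulsions during the carrageenan hyperalgesia experiment, at the intravenous doses used there (3 to 30) and 30 min after dosing.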

As for `CN1CC[C@]23c4c5ccc(O)c4O[C@H]2[C@@H](O)C=C[C@H]3[C@H]1C5` [MORPHINE], the figures for the Activity in the data set with Mus musculus [1] and in the data set with Rattus norvegicus [2] were 1.5 µmol/kg and 3.1 µmol/kg, respectively.

For `CCN(CC)C(=O)c1ccc(N(c2cccc(O)c2)C2CCN(CCc3ccccc3)CC2)cc1`, the Activity result in the data set on Mus musculus [3] was “Non-toxic”; with Rattus norvegicus [4], 60%; with Rattus norvegicus [6], “Non-toxic”; in the data set on Mus musculus [8], “Non-toxic”; in the data set with Rattus norvegicus [9], “Non-toxic”; in the data set on Rattus norvegicus [2], “Dose-dependent effect”. This molecule also had a bioavailability in data set [5] of 25%. The same molecule had a half-life in [7] of 48 min. In the data set with Rattus norvegicus [2] (Rattus norvegicus, Sprague-Dawley, iv, 0.5 h), this molecule displayed an ED50 of 17.5 µmol/kg.

The bioavailability is dose-corrected exposure relative to a reference, in per cent. High values mean much systemic uptake, low ones little systemic uptake. In general, half-life refers to the time needed for the level to fall by half in the phase considered. Higher therefore signals slow loss. The term ED50 denotes the dose that gives a 50% effect, or the effect in half of the subjects. A low value points to greater potency.
